ChEMBL document CHEMBL4373648, “Anti-biofilm activity of quinazoline derivatives against Mycobacterium smegmatis” (Medchemcomm, 2019)

Experiments:
[1] = system: Mycolicibacterium smegmatis; assay: Antibiofilm activity against Mycobacterium smegmatis str. MC2 155 ATCC 700084 after 48 hrs by crystal violet staining based […] assay; format: functional, organism-based; settings: MC2 155 ATCC 700084, 48 h
Summary of the method: (§1)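 IC50 is the concentration giving 50% inhibition of biofilm formation relative to an untreated control.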

[2] = system: Mycolicibacterium smegmatis; assay: Antibiofilm activity against Mycobacterium smegmatis str. MC2 155 ATCC 700084 after 48 hrs by crystal violet staining based spectrophotometric assay; format: functional, organism-based; settings: MC2 155 ATCC 700084, 48 h; summary of the method: as §1
[3] = Hemolytic activity in sheep RBC at 200 uM incubated for 1 hr under shaking condition by UV-spectrophotometry relative to 1% Triton-X; format: ADME, cell-based, Ovis aries, Erythrocyte; settings: sheep red blood cells (erythrocytes), read-out: Activity
Summary of the method: (§2)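 Red blood cells were exposed to compound, and hemolysis was expressed as percent lysis relative to 1% Triton-X. The assay served as an antibiotic toxicity screen, and 500 μM was the highest concentration tested.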

[4] = Hemolytic activity in sheep RBC at 500 uM incubated for 1 hr under shaking condition by UV-spectrophotometry relative to 1% Triton-X; format: ADME, cell-based, Ovis aries, Erythrocyte; settings: sheep red blood cells (erythrocytes), read-out: Activity; summary of the method: as §2
[5] = system: Mycolicibacterium smegmatis; assay: Toxicity against Mycobacterium smegmatis str. MC2 155 ATCC 700084 at 60 uM assessed as planktonic growth inhibition incubated for 4 to 48 hrs followed by replating on 7H10 plates and measured after 48 hrs by time kill curve assay; format: organism-based; settings: in vivo
Summary of the method: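 Planktonic growth curves of bacteria grown with compound at 60 μM were compared with curves from untreated cultures.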

[6] = Hemolytic index, ratio of compound concentration causing hemolysis in sheep RBC to IC50 for antibiofilm activity against Mycobacterium smegmatis str. MC2 155 ATCC 700084
Summary of the method: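 Red blood cells were exposed to compound at up to 500 μM, including 200 μM. Lysis was quantified relative to 1% Triton-X. The index was calculated as the hemolysis-causing concentration divided by the biofilm-inhibition IC50.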

SMILES: CCC(=O)Nc1ccc2nc(N)ncc2c1
- IC50 [1]: 42 µM

SMILES: CCCCc1ccc(C(=O)Nc2ccc3nc(N)ncc3c2)cc1
- IC50 [1]: 39 µM

SMILES: CCCCCCCC(=O)Nc1ccc2nc(N)ncc2c1
- IC50 [1]: > 100 µM

SMILES: CCCS(=O)(=O)Nc1ccc2nc(N)ncc2c1
- IC50 [1]: 36 µM

SMILES: CCCCCCC(CCCCCC)NC(=O)CCCc1c[nH]c(N)n1
- IC50 [2]: 5.3 µM

SMILES: CCCCCCCCC(=O)Nc1ccc2nc(N)ncc2c1
- IC50 [1]: > 100 µM

SMILES: CCc1ccc(C(=O)Nc2ccc3nc(N)ncc3c2)cc1
- IC50 [1]: 18 µM

SMILES: CCS(=O)(=O)Nc1ccc2nc(N)ncc2c1
- IC50 [1]: 34 µM

SMILES: CCCCCCCc1ccc(C(=O)Nc2ccc3nc(N)ncc3c2)cc1
- hemolysis at 1 h, 200 µM [3]: 31%
- IC50 [1]: > 100 µM
- hemolysis at 1 h, 500 µM [4]: 57%

SMILES: Nc1ncc2cc(NC(=O)c3ccc(I)cc3)ccc2n1
- IC50 [1]: > 200 µM

SMILES: Nc1ncc2cc(NC(=O)c3ccc(Br)cc3)ccc2n1
- IC50 [1]: 44 µM

SMILES: Nc1ncc2cc(NC(=O)c3ccc(F)cc3)ccc2n1
- IC50 [1]: > 200 µM

SMILES: Nc1ncc2cc(NC(=O)CCl)ccc2n1
- IC50 [1]: 43 µM

SMILES: Cc1ccc(C(=O)Nc2ccc3nc(N)ncc3c2)cc1
- IC50 [1]: 19 µM

SMILES: CCCCCCc1ccc(C(=O)Nc2ccc3nc(N)ncc3c2)cc1
- IC50 [1]: 65 µM

SMILES: Nc1ncc2cc(NC(=O)C(Cl)(Cl)Cl)ccc2n1
- IC50 [1]: 50 µM

SMILES: Nc1ncc2cc(NC(=O)c3cc(F)cc(F)c3)ccc2n1
- IC50 [1]: 46 µM

SMILES: CCCCCc1ccc(C(=O)Nc2ccc3nc(N)ncc3c2)cc1
- IC50 [1]: 39 µM

SMILES: CCCC(=O)Nc1ccc2nc(N)ncc2c1
- IC50 [1]: 37 µM

SMILES: Nc1ncc2cc(NC(=O)c3cc(Cl)cc(Cl)c3)ccc2n1
- IC50 [1]: 42 µM

SMILES: CCCCC(=O)Nc1ccc2nc(N)ncc2c1
- IC50 [1]: 26 µM

SMILES: Cl.Nc1ncc2cc(NC(=O)c3ccc(Cl)cc3)ccc2n1
- hemolysis at 1 h, 200 µM [3]: 4%
- Activity [5]: Non-Toxic
- IC50 [1]: 15 µM
- HI [6]: > 33
- hemolysis at 1 h, 500 µM [4]: 24%

SMILES: CS(=O)(=O)Nc1ccc2nc(N)ncc2c1
- IC50 [1]: > 100 µM

SMILES: CCCCCC(=O)Nc1ccc2nc(N)ncc2c1
- IC50 [1]: 23 µM

SMILES: Nc1ncc2cc(NS(=O)(=O)c3cccs3)ccc2n1
- IC50 [1]: > 100 µM

SMILES: CC(=O)Nc1ccc2nc(N)ncc2c1
- IC50 [1]: 54 µM

SMILES: CCCCS(=O)(=O)Nc1ccc2nc(N)ncc2c1
- IC50 [1]: 60 µM

SMILES: CCCCCCC(=O)Nc1ccc2nc(N)ncc2c1
- IC50 [1]: 49 µM

SMILES: CCCc1ccc(C(=O)Nc2ccc3nc(N)ncc3c2)cc1.Cl
- hemolysis at 1 h, 200 µM [3]: 14%
- Activity [5]: Non-Toxic
- IC50 [1]: 16 µM
- HI [6]: > 33
- hemolysis at 1 h, 500 µM [4]: 25%

SMILES: Nc1ncc2cc(NC(=O)c3ccccc3)ccc2n1
- IC50 [1]: 34 µM

SMILES: CCCCCCS(=O)(=O)Nc1ccc2nc(N)ncc2c1
- IC50 [1]: > 100 µM
